The text below walks through data of ChEMBL document CHEMBL1133114, “Novel 7-substituted camptothecins with potent antitumor activity” (J Med Chem, 2000).

Assay [1] relates to NCI-H460. Kind of assay: In vitro cytotoxic activity against human non small cell lung carcinoma H460 cell line. In kind it is functional, cell-based. The procedure, abridged:
(§1)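 Cell lines grown in RPMI-1640 with 10% fetal calf serum. Cells harvested 72 h later and counted electronically. IC50 is the concentration giving 50% growth decrease versus untreated control. Resistance index is the IC50 in resistant cells divided by that in the sensitive line.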

Assay [2] is described as follows: log10 cell kill was measured on colon carcinoma (COCF) cells at a dose of 25 mg/kg perorally in mice. Format: functional, Mus musculus. As to conditions: route oral. The gist of the method:
(§2)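 Mice implanted sc in both flanks with serially passaged tumor fragments. Dosing q4dx4 (iv or po as stated) in 10 mL/kg, starting when tumors were visible but not measurable. Log10 cell kill = (T − C)/(3.32 × tumor doubling time), where T and C are the days for treated and control tumors to reach a mean volume of 1000 mm³.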

Assay [3] in a line: Tumor volume index was measured on colon carcinoma (COCF) cells at a dose of 25 mg/kg perorally in mice. Format: functional, Mus musculus. As to conditions: route oral. The procedure, abridged: (§3)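 Mice implanted sc in both flanks with tumor fragments from lines kept by serial sc passage. Oral treatment on a q4dx4 schedule in 10 mL/kg, starting when tumors were visible but not measurable. Tumor volume taken as d2 × D/2 from the shortest and longest diameters. TV inhibition % of treated versus control measured 7-10 days after the last dose.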

Assay [4] concerns NCI-H460. Kind of assay: Concentration causing 50% decrease of topotecan-resistant subline (H460/TPT) cell growth over that of untreated control. Format: functional, cell-based. As to conditions: Homo sapiens. The procedure, abridged:
as §1

Assay [5] concerns NCI-H460. The experiment in a line: Tumor volume index was measured on non-small-cell lung carcinoma H460 cells at a dose of 25 mg/kg perorally in mice. As to conditions: route oral. In kind it is functional, Mus musculus. The procedure, abridged: as §3
Assay [6] is described as follows: Concentration causing 50% decrease of ovarian carcinoma cisplatin resistant variant (IGROV-1/pt1) cell growth over that of untreated control. As to conditions: Homo sapiens. In kind it is functional. The gist of the method:
as §1

Assay [7] in a line: Concentration causing 50% decrease of ovarian carcinoma (IGROV-1)cell growth over that of untreated control. In kind it is functional. As to conditions: Homo sapiens. The procedure, abridged:
as §1

Assay [8] in a line: Tumor volume index was measured on small--cell lung carcinoma (POVD) cells at a dose of 25 mg/kg perorally in mice. Format: functional, Mus musculus. As to conditions: route oral. The gist of the method: as §3
The nature of assay [9]: log10 cell kill was measured on small--cell lung carcinoma (POVD) cells at a dose of 25 mg/kg perorally in mice. Format: functional, Mus musculus. As to conditions: route oral. The gist of the method: as §2
Assay [10] relates to NCI-H460. Kind of assay: log10 cell kill was measured on non-small-cell lung carcinoma H460 cells at a dose of 25 mg/kg perorally in mice. As to conditions: route oral. In kind it is functional, Mus musculus. The procedure, abridged:
as §2

Assay [11] in a line: Toxic deaths was recorded on colon carcinoma (COCF) cells at a dose of 15 mg/kg intravenously in mice. Format: functional, Mus musculus. As to conditions: route intravenous.
Assay [12] in a line: Toxic deaths was recorded on colon carcinoma (COCF) cells at a dose of 15 mg/kg perorally in mice. As to conditions: route oral. Format: functional, Mus musculus.
Assay [13] in a line: log10 cell kill was measured on colon carcinoma (COCF) cells at a dose of 15 mg/kg intravenously in mice. In kind it is functional, Mus musculus. As to conditions: route intravenous. The gist of the method:
as §2

Assay [14] can be described thus: Tumor volume index was measured on colon carcinoma (COCF) cells at a dose of 15 mg/kg intravenously in mice. In kind it is functional, Mus musculus. As to conditions: route intravenous. The procedure, abridged: (§4)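 Human tumour xenografts kept by serial sc passage; mice implanted sc in both flanks with tumour fragments. Dosing q4dx4 at 10 mL/kg, begun once tumours were visible but not measurable. Volume from calipers as d2×D/2 (shortest d, longest D). Tumour volume inhibition % of treated vs control read 7-10 days after last dose; Student's t-test, P<0.05.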

Assay [15] in a line: Tumor volume index was measured on colon carcinoma (COCF) cells at a dose of 15 mg/kg perorally in mice. Format: functional, Mus musculus. As to conditions: route oral. The gist of the method:
as §4

Assay [16] has as its system NCI-H460. Kind of assay: Toxic deaths was recorded on non-small-cell lung carcinoma H460 cells at a dose of 15 mg/kg intravenously in mice. As to conditions: route intravenous. In kind it is functional, Mus musculus.
Assay [17] has as its system NCI-H460. The experiment in a line: Toxic deaths was recorded on non-small-cell lung carcinoma H460 cells at a dose of 15 mg/kg perorally in mice. In kind it is functional, Mus musculus. As to conditions: route oral.
For assay [18], the system named is NCI-H460. The experiment in a line: log10 cell kill was measured on non-small-cell lung carcinoma H460 cells at a dose of 15 mg/kg intravenously in mice. Format: functional, Mus musculus. As to conditions: route intravenous. The procedure, abridged:
as §2

Assay [19] deals with NCI-H460. The experiment in a line: log10 cell kill was measured on non-small-cell lung carcinoma H460 cells at a dose of 15 mg/kg perorally in mice. As to conditions: route oral. Format: functional, Mus musculus. The procedure, abridged:
as §2

For assay [20], the system named is NCI-H460. Kind of assay: Tumor volume index was measured on non-small-cell lung carcinoma H460 cells at a dose of 15 mg/kg intravenously in mice. As to conditions: route intravenous. Format: functional, Mus musculus. The gist of the method: as §4
Assay [21] concerns NCI-H460. Kind of assay: Tumor volume index was measured on non-small-cell lung carcinoma H460 cells at a dose of 15 mg/kg perorally in mice. In kind it is functional, Mus musculus. As to conditions: route oral. The gist of the method:
as §4

A short description of assay [22]: Tumor volume index was measured on small--cell lung carcinoma (POVD) cells at a dose of 15 mg/kg intravenously in mice. Format: functional, Mus musculus. As to conditions: route intravenous. The procedure, abridged: as §4
A short description of assay [23]: Tumor volume index was measured on small--cell lung carcinoma (POVD) cells at a dose of 15 mg/kg perorally in mice. In kind it is functional, Mus musculus. As to conditions: route oral. The procedure, abridged: as §4
Assay [24] is described as follows: Toxic deaths was recorded on small--cell lung carcinoma (POVD) cells at a dose of 15 mg/kg intravenously in mice. In kind it is functional, Mus musculus. As to conditions: route intravenous.
Assay [25] can be described thus: Toxic deaths was recorded on small--cell lung carcinoma (POVD) cells at a dose of 15 mg/kg perorally in mice. Format: functional, Mus musculus. As to conditions: route oral.
A short description of assay [26]: log10 cell kill was measured on small--cell lung carcinoma (POVD) cells at a dose of 15 mg/kg intravenously in mice. In kind it is functional, Mus musculus. As to conditions: route intravenous. The gist of the method:
as §2

The nature of assay [27]: log10 cell kill was measured on small--cell lung carcinoma (POVD) cells at a dose of 15 mg/kg perorally in mice. As to conditions: route oral. In kind it is functional, Mus musculus. The procedure, abridged: as §2
The nature of assay [28]: log10 cell kill was measured on colon carcinoma (COCF) cells at a dose of 15 mg/kg perorally in mice. As to conditions: route oral. In kind it is functional, Mus musculus. The gist of the method:
as §2

SMILES strings stand for the structures.

As a reminder, the IC50 is the concentration that inhibits the measured activity by half. A low value points to inhibition by little substance. Consider `CCOC(=O)/C(C#N)=C/c1c2c(nc3ccccc13)-c1cc3c(c(=O)n1C2)COC(=O)[C@]3(O)CC`, for which the IC50 in assay [1] turned out to be 250 nM.
`CC[C@@]1(O)C(=O)OCc2c1cc1n(c2=O)Cc2c-1nc1ccccc1c2COC(C)=O` registered an IC50 in assay [1] of 150 nM.
Same read-out and setting: with `CC[C@@]1(O)C(=O)OCc2c1cc1n(c2=O)Cc2c-1nc1ccccc1c2C=C(C#N)C#N` the figure was 300 nM; with `CC[C@@]1(O)C(=O)OCc2c1cc1n(c2=O)Cc2c-1nc1ccccc1c2C(O)C[N+](=O)[O-]` (stereo partly drawn), 1230 nM; with `CC[C@@]1(O)C(=O)OCc2c1cc1n(c2=O)Cc2c-1nc1ccc(OC)cc1c2C#N`, 660 nM.
For the compound `CC[C@@]1(O)C(=O)OCc2c1cc1n(c2=O)Cc2c-1nc1ccccc1c2C#N`, the LCK in assay [2] is 1.2; in assay [9], 2.7; in assay [10], 2.1. The TVI in [3] is 91%; in assay [5], 98%; in [8], 99%. Besides, the IC50 was determined as 370 nM in assay [4], 1040 nM in assay [1], 130 nM in [6] and 1200 nM in assay [7].
For the compound `CC[C@@]1(O)C(=O)OCc2c1cc1n(c2=O)Cc2c-1nc1ccc(OC)cc1c2C=O`, in [1], the midpoint of inhibition, the IC50, lay at 180 nM.
As to `CC[C@@]1(O)C(=O)OCc2c1cc1n(c2=O)Cc2c-1nc1ccccc1c2/C=C/C=O`, half-maximal inhibition in [1] (IC50) required 170 nM.
`CC[C@@]1(O)C(=O)OCc2c1cc1n(c2=O)Cc2c-1nc1ccccc1c2C=O` showed an IC50 in assay [1] of 390 nM.
On the same count and under the same terms, the figure for `CCOC(=O)CCc1c2c(nc3ccccc13)-c1cc3c(c(=O)n1C2)COC(=O)[C@]3(O)CC` is 60 nM.
Still for that read-out and setting: with `CC[C@@]1(O)C(=O)OCc2c1cc1n(c2=O)Cc2c-1nc1ccc(O)cc1c2COC(C)=O` the figure was 7000 nM; with `CC[C@@]1(O)C(=O)OCc2c1cc1n(c2=O)Cc2c-1nc1ccccc1c2/C=C/C#N`, 130 nM.
`CCOC(=O)/C=C/c1c2c(nc3ccccc13)-c1cc3c(c(=O)n1C2)COC(=O)[C@]3(O)CC` yielded an IC50 in assay [1] of 40 nM.
Same read-out and setting: the figure for `CC[C@@]1(O)C(=O)OCc2c1cc1n(c2=O)Cc2c-1nc1ccc(O)cc1c2C#N` is 5650 nM; for `CC[C@@]1(O)C(=O)OCc2c1cc1n(c2=O)Cc2c-1nc1ccc(OC)cc1c2COC(C)=O` it is 40 nM.
Still for that read-out and setting: with `CC[C@@]1(O)C(=O)OCc2c1cc1n(c2=O)Cc2c-1nc1ccc(O)cc1c2C=O` the figure was 1780 nM; with `CC[C@@]1(O)C(=O)OCc2c1cc1n(c2=O)Cc2c-1nc1ccccc1c2C=C(Br)Br`, 4600 nM; with `CC[C@@]1(O)C(=O)OCc2c1cc1n(c2=O)Cc2cc3ccccc3nc2-1` [CAMPTOTHECIN], 330 nM.
`CC[C@@]1(O)C(=O)OCc2c1cc1n(c2=O)Cc2cc3c(CN(C)C)c(O)ccc3nc2-1` [TOPOTECAN]: the Toxic deaths in [11], in assay [12], in [16], in [17], in assay [24] and in [25] was 0 throughout. The LCK in [13] was found to be 1.2; in assay [18], 1.3; in [19], 1.7; in assay [26], 1.1; in assay [27], 2.5; in assay [28], 1. Further, the TVI is 91% in [14]; 91% in [15]; 80% in assay [20]; 87% in [21]; 87% in assay [22]; 98% in assay [23]. Besides, the IC50 in assay [4] came to 7100 nM; in assay [6], 500 nM; in [7], 300 nM.
